Test: Treatment-emergent adverse events, tolerability
Assay type: in vivo, healthy men
Conditions: for TEAE Agusia / TEAE Back pain / TEAE Burning sensation / TEAE Chills / TEAE Dizziness / TEAE Dizziness postural / TEAE Dysgeusia / TEAE Fatigue / TEAE Feeling cold / TEAE Feeling hot / TEAE Headache / TEAE Hematoma / TEAE Hyperhidrosis / TEAE Hypoesthesia / TEAE Hypogeusia / TEAE Nausea / TEAE Paresthesia / TEAE Pruritus / TEAE Pyrexia / TEAE Rhinitis / TEAE Thermal burn / TEAE Thermohypoesthesia / Total no. participants with AEs: part 1
Procedure, shortened: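 Healthy men received single oral tablet doses (part 1: 1–225 mg; part 2: 10, 50 mg) or placebo under double-blind randomisation. Treatment-emergent adverse events were recorded along with clinical laboratory tests, ECG, oral temperature, vital signs and physical examinations, through follow-up.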

CC(C)(O)c1ccccc1-c1ccc2[nH]c(/C=C/c3ccc(C(F)(F)F)cc3)nc2c1 [JNJ-39439335, trans-2-(2-{2-[2-(4-Trifluoromethyl-phenyl)-vinyl]-1H-benzimidazol-5-yl}-phenyl)-propan-2-ol]
≥ 10 mg: Doses at which thermohypoesthesia occurred (in vivo)
3 (50) n (%): Total no. participants with AEs (2 mg (N = 6))
4 (67) n (%): TEAE Pyrexia (5 mg (N = 6)) | Total no. participants with AEs (5 mg (N = 6))
0 n (%): TEAE Agusia (1 mg (N = 6)) | TEAE Back pain (1 mg (N = 6)) | TEAE Burning sensation (1 mg (N = 6)) | TEAE Chills (1 mg (N = 6)) | TEAE Dizziness (1 mg (N = 6)) | TEAE Dysgeusia (1 mg (N = 6)) | TEAE Feeling cold (1 mg (N = 6)) | TEAE Feeling hot (1 mg (N = 6)) | TEAE Headache (1 mg (N = 6)) | TEAE Hematoma (1 mg (N = 6)) | TEAE Hyperhidrosis (1 mg (N = 6)) | TEAE Hypoesthesia (1 mg (N = 6)) | TEAE Hypogeusia (1 mg (N = 6)) | TEAE Nausea (1 mg (N = 6)) | TEAE Paresthesia (1 mg (N = 6)) | TEAE Pruritus (1 mg (N = 6)) | TEAE Pyrexia (1 mg (N = 6)) | TEAE Rhinitis (1 mg (N = 6)) | TEAE Thermal burn (1 mg (N = 6)) | TEAE Thermohypoesthesia (1 mg (N = 6)) | TEAE Agusia (2 mg (N = 6)) | TEAE Back pain (2 mg (N = 6)) | TEAE Burning sensation (2 mg (N = 6)) | TEAE Chills (2 mg (N = 6)) | TEAE Dizziness (2 mg (N = 6)) | TEAE Dizziness postural (2 mg (N = 6)) | TEAE Dysgeusia (2 mg (N = 6)) | TEAE Fatigue (2 mg (N = 6)) | TEAE Feeling cold (2 mg (N = 6)) | TEAE Feeling hot (2 mg (N = 6)) | TEAE Hyperhidrosis (2 mg (N = 6)) | TEAE Hypogeusia (2 mg (N = 6)) | TEAE Nausea (2 mg (N = 6)) | TEAE Paresthesia (2 mg (N = 6)) | TEAE Pruritus (2 mg (N = 6)) | TEAE Pyrexia (2 mg (N = 6)) | TEAE Rhinitis (2 mg (N = 6)) | TEAE Thermal burn (2 mg (N = 6)) | TEAE Thermohypoesthesia (2 mg (N = 6)) | TEAE Agusia (5 mg (N = 6)) | TEAE Back pain (5 mg (N = 6)) | TEAE Burning sensation (5 mg (N = 6)) | TEAE Chills (5 mg (N = 6)) | TEAE Dizziness (5 mg (N = 6)) | TEAE Dizziness postural (5 mg (N = 6)) | TEAE Dysgeusia (5 mg (N = 6)) | TEAE Fatigue (5 mg (N = 6)) | TEAE Headache (5 mg (N = 6)) | TEAE Hematoma (5 mg (N = 6)) | TEAE Hyperhidrosis (5 mg (N = 6)) | TEAE Hypoesthesia (5 mg (N = 6)) | TEAE Hypogeusia (5 mg (N = 6)) | TEAE Nausea (5 mg (N = 6)) | TEAE Paresthesia (5 mg (N = 6)) | TEAE Pruritus (5 mg (N = 6)) | TEAE Rhinitis (5 mg (N = 6)) | TEAE Thermal burn (5 mg (N = 6)) | TEAE Thermohypoesthesia (5 mg (N = 6))
7 participants: Participants with minor or first-degree burns on the hand or the mouth (of 79 participants receiving JNJ-39439335)
2 (33) n (%): Total no. participants with AEs (1 mg (N = 6))
1 (17) n (%): TEAE Dizziness postural (1 mg (N = 6)) | TEAE Fatigue (1 mg (N = 6)) | TEAE Headache (2 mg (N = 6)) | TEAE Hematoma (2 mg (N = 6)) | TEAE Hypoesthesia (2 mg (N = 6)) | TEAE Feeling cold (5 mg (N = 6)) | TEAE Feeling hot (5 mg (N = 6))
